Results as given in ChEMBL document CHEMBL4837261, “Optimization of TopoIV Potency, ADMET Properties, and hERG Inhibition of 5-Amino-1,3-dioxane-Linked Novel Bacterial Topoisomerase Inhibitors: Identification of a Lead with In Vivo Efficacy against MRSA” (J Med Chem, 2021).
≈ marks a conversion by molar mass, not a printed value.

How the values were obtained:
Staphylococcus aureus [1] = assay: Antibacterial activity against Staphylococcus aureus by CLSI method; format: functional
Procedure, shortened: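 MICs were determined by broth microdilution per CLSI guidelines, in triplicate at minimum. Strains were S. aureus ATCC 29213, MRSA USA300 and a cystic fibrosis respiratory isolate, and ranges are given where seen.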

Staphylococcus aureus [2] = assay: Antibacterial activity against cystic fibrosis isolate Staphylococcus aureus by CLSI method; format: functional
Staphylococcus aureus [3] = assay: Antibacterial activity against methicillin-resistant Staphylococcus aureus USA300 by CLSI method; format: functional
Staphylococcus aureus [4] = assay: Antibacterial activity against Staphylococcus aureus harbouring GyrA D83N mutant by CLSI method; format: functional
Streptococcus pneumoniae = assay: Antibacterial activity against Streptococcus pneumoniae by CLSI method; format: functional
Enterococcus sp. = assay: Antibacterial activity against Enterococcus sp. by CLSI method; format: functional
Staphylococcus aureus [5] = assay: Antibacterial activity against Staphylococcus aureus ATCC 29213 by CLSI method; format: functional
Acinetobacter baumannii = assay: Antibacterial activity against Acinetobacter baumannii by CLSI method; format: functional
Staphylococcus aureus [6] = assay: Antibacterial activity against Staphylococcus aureus 3527 by CLSI method; format: functional
DNA gyrase [7] = biological target: DNA gyrase (Staphylococcus aureus, UniProt P0A0K8+P20831); assay: Inhibition of Staphylococcus aureus Gyrase supercoiling activity assessed as reduction in supercoiling pBR322 DNA by measuring relaxation by bromophenol blue staining based TAE gel method; format: protein-complex assay
Topoisomerase IV = Topoisomerase IV (Staphylococcus aureus, UniProt P0C1S7+P0C1U9); assay: Inhibition of Staphylococcus aureus topoisomerase IV decatenation activity using kDNA as substrate by ethidium bromide/bromophenol blue staining based agarose gel electrophoresis analysis; format: protein-complex assay
Staphylococcus aureus [8] = assay: Selectivity index, ratio of IC50 for inhibition of Staphylococcus aureus topoisomerase IV decatenation activity to IC50 for inhibition of Staphylococcus aureus DNA gyrase supercoiling activity
Procedure, shortened: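 Both IC50s were measured in gel-based assays with S. aureus enzymes: supercoiling inhibition for DNA gyrase and decatenation inhibition for TopoIV. The ratio is TopoIV IC50 divided by gyrase IC50.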

DNA gyrase [9] = biological target: DNA gyrase (Staphylococcus aureus, UniProt P0A0K8+P20831, D83N); assay: Inhibition of Staphylococcus aureus DNA Gyrase D83N mutant assessed as reduction in supercoiling pBR322 DNA by measuring relaxation by bromophenol blue staining based TAE gel method
Staphylococcus aureus [10] = assay: Selectivity ratio of IC50 for inhibition of Staphylococcus aureus Gyrase D83N mutant to IC50 for inhibition of Staphylococcus aureus Gyrase
Procedure, shortened: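 Ratio of two IC50s: the IC50 from the D83N mutant gyrase supercoiling assay (commercial kit) divided by the IC50 from the gel-based wild-type S. aureus gyrase supercoiling assay.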

[11] = Growth inhibition of human K/VP.5 cells incubated for 48 hrs by NBTI cell counting analysis; format: functional; conditions: K562, 48 h

Row | Structure (SMILES) | MIC50 (Staphylococcus aureus [1]) [µg/mL] | MIC (Staphylococcus aureus [2]) [µg/mL] | MIC (Staphylococcus aureus [3]) [µg/mL] | MIC (Staphylococcus aureus [4]) [µg/mL] | MIC50 (Streptococcus pneumoniae) [µg/mL] | MIC50 (Enterococcus sp.) [µg/mL] | MIC (Staphylococcus aureus [5]) [µg/mL] | MIC50 (Acinetobacter baumannii) [µg/mL] | MIC (Staphylococcus aureus [6]) [µg/mL] | IC50 (DNA gyrase [7]) [µM] | IC50 (Topoisomerase IV) [µM] | Ratio IC50 (Staphylococcus aureus [8]) | IC50 (DNA gyrase [9]) [µM] | Ratio IC50 (Staphylococcus aureus [10]) | IC50 [11] [µM]
1 | COc1ccc2ncc(F)c(C[C@H](O)[C@H]3OC[C@H](NCc4cc5c(cn4)OCCO5)CO3)c2c1 | 0.25 (≈ 0.53 µM) | 0.5 (≈ 1.06 µM) | 0.5 (≈ 1.06 µM) | > 8 | 2 (≈ 4.24 µM) | 0.12 (≈ 0.255 µM) | 0.25 (≈ 0.53 µM) | 64 (≈ 136 µM) | 0.5 (≈ 1.06 µM) | 0.042 | 5.7 | 136 | – | – | –
2 | COc1ccc2ncc(F)c(C[C@H](O)[C@H]3OC[C@H](NCc4cc5c(cn4)OCO5)CO3)c2n1 | – | 0.5 (≈ 1.09 µM) | 1 (≈ 2.18 µM) | > 8 | – | – | 0.5 (≈ 1.09 µM) | – | 1 (≈ 2.18 µM) | 0.85 | 18 | 22 | 73 | 86 | –
3 | COc1ccc2ccc(F)c(C[C@H](O)[C@H]3OC[C@H](NCc4ccc(Cl)c(Cl)c4)CO3)c2n1 | – | 0.25 (≈ 0.519 µM) | 0.5 (≈ 1.04 µM) | 4 (≈ 8.31 µM) | – | – | 0.25 (≈ 0.519 µM) | – | 0.25 (≈ 0.519 µM) | 0.043 | 2.3 | 54 | – | – | –
4 | COc1ccc2ncc(F)c(C(O)C[C@H]3OC[C@H](NCc4ccc(Cl)c(Cl)c4)CO3)c2c1 (mixture of isomers) | – | 0.5 (≈ 1.04 µM) | 0.5 (≈ 1.04 µM) | 4 (≈ 8.31 µM) | – | – | ≤ 0.25 | – | ≤ 0.25 | 0.16 | 8.1 | – | – | – | 24.5
5 | COc1ccc2ncc(F)c(C(O)C[C@H]3OC[C@H](NCc4cc5c(cn4)OCCO5)CO3)c2c1 (mixture of isomers) | – | 0.5 (≈ 1.06 µM) | 1 (≈ 2.12 µM) | 16 (≈ 33.9 µM) | – | – | 0.5 (≈ 1.06 µM) | – | 1 (≈ 2.12 µM) | – | 14 | – | – | – | > 100
6 | COc1ccc2ncc(F)c(C[C@H](O)[C@H]3OC[C@H](NCc4cnc5c(n4)OCCO5)CO3)c2n1 | – | 0.125 (≈ 0.264 µM) | 1 (≈ 2.11 µM) | 8 (≈ 16.9 µM) | – | – | 0.25 (≈ 0.528 µM) | – | 1 (≈ 2.11 µM) | 0.36 | 19 | 52 | 29 | 80 | –
7 | COc1ccc2ncc(F)c(C(O)C[C@H]3OC[C@H](NCc4ccc(Cl)c(Cl)c4)CO3)c2n1 (mixture of isomers) | – | 0.25 (≈ 0.518 µM) | 0.25 (≈ 0.518 µM) | 4 (≈ 8.29 µM) | – | – | 0.125 (≈ 0.259 µM) | – | ≤ 0.25 | 0.22 | 0.6 | 2.7 | – | – | –
8 | COc1ccc2ncc(F)c(C[C@H](O)[C@H]3OC[C@H](NCc4cc5c(cn4)OCCC5)CO3)c2n1 | – | 0.5 (≈ 1.06 µM) | – | 8 (≈ 17 µM) | – | – | 0.125 (≈ 0.266 µM) | – | 0.5 (≈ 1.06 µM) | 0.14 | 1.3 | – | 13 | – | 80.5
9 | COc1ccc2ncc(F)c(C[C@H](O)[C@H]3OC[C@H](NCc4cc5c(nn4)OCCS5)CO3)c2c1 | 0.5 (≈ 1.02 µM) | 0.25 (≈ 0.512 µM) | 0.5 (≈ 1.02 µM) | 8 (≈ 16.4 µM) | 1 (≈ 2.05 µM) | 0.25 (≈ 0.512 µM) | 0.25 (≈ 0.512 µM) | > 64 | 0.5 (≈ 1.02 µM) | 0.056 | 4.8 | 87 | 19 | 336 | –
10 | COc1ccc2ncc(F)c(C[C@H](O)[C@H]3OC[C@H](NCc4ccc(C)cc4)CO3)c2n1 | – | 0.25 (≈ 0.585 µM) | ≤ 0.25 | 8 (≈ 18.7 µM) | – | – | 0.125 (≈ 0.292 µM) | – | ≤ 0.25 | 0.16 | 2.7 | – | 6.5 | – | 46.9
11 | COc1ccc2ncc(F)c(C(O)C[C@H]3OC[C@H](NCc4ccc(C)cc4)CO3)c2c1 (mixture of isomers) | – | 0.5 (≈ 1.17 µM) | 0.5 (≈ 1.17 µM) | 16 (≈ 37.5 µM) | – | – | 0.125 (≈ 0.293 µM) | – | 0.5 (≈ 1.17 µM) | 0.11 | 14 | – | – | – | 21.7
12 | COc1ccc2ncc(F)c(C[C@H](O)[C@H]3OC[C@H](NCc4ccc(Cl)c(Cl)c4)CO3)c2c1 | – | 0.5 (≈ 1.04 µM) | 0.25 (≈ 0.519 µM) | 4 (≈ 8.31 µM) | – | – | 0.125 (≈ 0.26 µM) | – | 0.25 (≈ 0.519 µM) | 0.056 | 1.3 | 24 | – | – | –
13 | COc1ccc2ncc(F)c(C[C@H](O)[C@H]3OC[C@H](NCc4ccc(Cl)c(Cl)c4)CO3)c2n1 | 0.06 (≈ 0.124 µM) | 0.125 (≈ 0.259 µM) | 0.125 (≈ 0.259 µM) | 4 (≈ 8.29 µM) | 4 (≈ 8.29 µM) | 0.06 (≈ 0.124 µM) | ≤ 0.25 | > 64 | 0.125 (≈ 0.259 µM) | 0.16 | 1.1 | – | 5.5 | – | 22.2
